For 8 molecules, Activity and log fraction in octanol layer results are on record in ChEMBL document CHEMBL1142654, “Partition-variant desferrithiocin analogues: organ targeting and increased iron clearance” (J Med Chem, 2005).

One data set relates to Monkey. The data set is described as follows: Percentage of iron clearing efficiency was measured in monkey after administration at 150 umol/kg (n=4). Type of data set: functional. The procedure, abridged:
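Cebus apella monkeys iron-overloaded with iv iron dextran to about 500 mg Fe/kg, at least 60 days before use. Single po dose of 150 µmol/kg as solution or suspension in 40% Cremophor RH-40/water. Stool and urine collected every 24 h, from 4 days before dosing to 5 days after. Iron measured by flame atomic absorption. ICE = (2-day post-dose iron minus mean 4-day baseline) / theoretical excretion × 100. Mean ± SEM.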

Data set [1] in a line: Lipophilicity (Log Papp) was measured at pH 7.4; Activity expressed as the log of the fraction in the octanol layer. Conditions: octanol/aqueous phase. Type of data set: physicochemical. The essentials:
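Shake-flask octanol/water distribution at pH 7.4 in 50 mM TRIS buffer, uncorrected for partial ionization. Quadruplicate samples shaken with 1-octanol overnight, layers left to settle 1-2 h before separation. Room temperature (22-24 °C), UV spectrometric read-out, value given as log of fraction in octanol layer.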

Each structure is given as a SMILES string.

As for `O=C(O)[C@H]1CSC(c2ccc(O)cc2O)=N1`, the Activity with Monkey is on record as 4.2%. In data set [1], this molecule yielded a log fraction in octanol layer of -1.33.
For the molecule `C[C@]1(C(=O)O)CSC(c2cccc(O)c2O)=N1`, in the data set with Monkey, the Activity was 23.1%. The same molecule registered a log fraction in octanol layer in data set [1] of -1.17.
Molecule `COc1cccc(C2=N[C@@](C)(C(=O)O)CS2)c1O` yielded an Activity in the data set on Monkey of 22.5%. Besides, the log fraction in octanol layer in data set [1] was -1.12.
`C[C@]1(C(=O)O)CSC(c2ccc(O)cc2O)=N1` [DEFERITRIN] came in with an Activity with Monkey of 13.4%. The molecule also gave a log fraction in octanol layer in data set [1] of -1.05.
For `COc1ccc(C2=N[C@@](C)(C(=O)O)CS2)c(O)c1`, the Activity in the data set on Monkey is reported as 24.4%. Also, the log fraction in octanol layer in data set [1] was -0.7.
On to `COc1cccc(C2=N[C@@H](C(=O)O)CS2)c1O`, for which, in the data set on Monkey, the Activity is recorded as 15.5%. For the same molecule, the log fraction in octanol layer in data set [1] is -1.52.
With `O=C(O)[C@H]1CSC(c2cccc(O)c2O)=N1`, in the data set with Monkey, the Activity is recorded as 5.8%. For the same molecule, the log fraction in octanol layer in data set [1] was -1.67.
For the molecule `COc1ccc(C2=N[C@@H](C(=O)O)CS2)c(O)c1`, the Activity in the data set on Monkey worked out at 16.2%. In data set [1], the log fraction in octanol layer is -0.89.
